# Measurements collected from several papers.
# Protocols differ between the studies behind these lines.
# Target: Casein kinase II subunit alpha (CSNK2A1, Homo sapiens, UniProt P68400)
Compound,test,conditions,measurement,result
COc1cc2ncnc(Nc3ccc(Oc4ccccc4)cc3C)c2cc1OC,"enzyme activity, inhibitor",1 µM,inhibition,11%
Cc1ccc(Nc2nccc(N(C)c3ccc4c(C)n(C)nc4c3)n2)cc1S(N)(=O)=O,"enzyme activity, inhibitor",0.3 µM,inhibition,-9%
COc1cccc(CNC(=O)c2nc3scc(COCc4ccc(C(=O)O)cc4)c3c(=O)[nH]2)c1,"cell-free assay, competition with immobilised ligand",1 µM,remaining binding,90.7%
CCCOc1ccc(OC)c(F)c1C(=O)c1ccc(C(=O)N[C@@H]2CNC[C@H]2NC(=O)c2ccc3[nH]ncc3c2)cc1,"enzyme activity, inhibitor",10 µM,remaining activity,108%
CCC1(CC)NC(=O)c2c(c3ccc(Cl)c(Cl)c3n2C)C1C#N (stereo not shown),"thermal stability, DSF",10 µM,ΔTm,0 °C
CN([C@@H]1CCc2c(CC(=O)O)c3ccccc3n2C1)S(=O)(=O)c1ccc(F)cc1,"cell-free assay, competition with immobilised ligand",1 µM,remaining binding,82%
C#Cc1cccc(Nc2ncnc3cc(OCCOC)c(OCCOC)cc23)c1,cell-free assay,0.5 µM,remaining signal,78.9%
Nc1ncnc2occ(-c3ccc(NC(=O)Nc4cc(C(F)(F)F)ccc4F)cc3)c12,"enzyme activity, inhibitor",20 µM,remaining activity,63%
CCCS(=O)(=O)Nc1ccc(F)c(C(=O)c2c[nH]c3ncc(-c4ccc(Cl)cc4)cc23)c1F,"enzyme activity, inhibitor",1 µM,inhibition,< 10%
Nc1cnc(N2CCc3cc(S(=O)(=O)Nc4c(F)cc(Cl)cc4F)cc(N4CCCC4=O)c32)nc1,"cell-free assay, competition with immobilised ligand",1 µM,remaining binding,100%
O=C(Nc1cnn(-c2csc(C(=O)NC3COC3)c2)c1)Nc1c(F)cccc1Cl,"enzyme activity, inhibitor",5 µM,remaining activity,90.5%
Cc1ccc(C(=O)NCc2ccsc2)cc1C#Cc1cn(C(C)C)c2ncnc(N)c12,"enzyme activity, inhibitor",1 µM,activity vs control,94%
Cn1c2c(c3ccc(Cl)c(Cl)c31)C(C#N)C(C)(C)NC2=O (stereo not shown),"thermal stability, DSF",10 µM,ΔTm,2.6 °C
O=C1Nc2ccc(Cl)cc2C1=Cc1cc(Cl)c(O)c(Cl)c1,cell-free assay,0.5 µM,remaining signal,26.5%
CC(C)(C)C(=O)c1sc(NC2CCCCC2)nc1N,"enzyme activity, inhibitor",10 µM,remaining activity,118%
Cn1c2c(c3ccc(Cl)c(Cl)c31)C(C#N)C1(CCCCC1)NC2=O (racemic),"thermal stability, DSF",10 µM,ΔTm,0.7 °C
C[C@@H]1CN(c2cc(-c3n[nH]c4ccc(OC5(C)CC5)cc34)ncn2)C[C@H](C)O1,"cell-free assay, competition with immobilised ligand",0.1 µM,remaining binding,66%
Nc1nc(NC2CCCCC2)sc1C(=O)c1ccccc1,"enzyme activity, inhibitor",10 µM,remaining activity,114%
NS(=O)(=O)c1cc(NC(=O)Cc2ccccc2)ccc1Oc1cccc(Cl)c1,"cell-free assay, competition with immobilised ligand",1 µM,remaining binding,96%
Cn1c2c(c3ccc(Cl)c(Cl)c31)C(C#N)C1(CCN(C(=O)OC(C)(C)C)CC1)NC2=O (racemic),"thermal stability, DSF",10 µM,ΔTm,-0.1 °C
O=C(O)c1cc(-c2ccc(C3CCNCC3)cc2)c2ccc(-c3ccc(C(F)(F)F)cc3)cc2c1,"cell-free assay, competition with immobilised ligand",1 µM,remaining binding,100%
C[S+]([O-])c1ccc(-c2nc(-c3ccncc3)c(-c3ccc(F)cc3)[nH]2)cc1 (stereo not shown),cell-free assay,0.5 µM,remaining signal,86.2%
COc1cc(/C=C/C(=O)CC(=O)/C=C/c2ccc(O)c(OC)c2)ccc1O,"enzyme activity, inhibitor",1 µM,activity vs control,106%
O=C(N1CCS(=O)(=O)CC1)N1C[C@H](c2ccc(OC(F)(F)F)cc2)C[C@H](c2nc(C3CC3)no2)C1,"cell-free assay, competition with immobilised ligand",1 µM,remaining binding,100%
COc1cc(Cl)c(C(=O)N[C@@H](CN[C@H]2CC[C@@H](N)CC2)Cc2ccc(C#N)cc2)cc1-c1ccc(CN[C@H](C)c2ccc(C)cc2)o1,"enzyme activity, inhibitor",1 µM,remaining activity,104%
COc1cc(Nc2cnc(C#N)c(O[C@H](C)CN(C)C)n2)ncc1-c1cnn(C)c1,"enzyme activity, inhibitor, radiometric",1 µM,remaining activity,110%
CCN(CC)CCNC(=O)c1c(C)[nH]c(/C=C2\C(=O)Nc3ccc(F)cc32)c1C,"enzyme activity, inhibitor",10 µM,inhibition,22%
CC(C)(C)c1nc(-c2cccc(NS(=O)(=O)c3c(F)cccc3F)c2F)c(-c2ccnc(N)n2)s1,"enzyme activity, inhibitor, radiometric",1 µM,remaining activity,85%
FC(F)c1nc2ccccc2n1-c1nc(N2CCOCC2)nc(N2CCOCC2)n1,"enzyme activity, inhibitor",10 µM,remaining activity,54%
Cn1cc(Cl)c2c(Oc3c(F)cc(Nc4cc(Cl)nc(N)n4)cc3F)ccnc21,"cell-free assay, competition with immobilised ligand",0.1 µM,remaining binding,98%
Cn1c2c(Cl)c(Cl)ccc2c2cc(N)[nH]c(=O)c21,"thermal stability, DSF",10 µM,ΔTm,2.8 °C
